Experimental data from different studies.
Protocols differ between the studies behind these lines.
SLC18A2: Synaptic vesicular amine transporter (SLC18A2, Homo sapiens, UniProt Q05940)
Spike glycoprotein: Spike glycoprotein (Severe acute respiratory syndrome coronavirus 2, UniProt P0DTC2)

Cn1c(=O)c2[nH]cnc2n(C)c1=O  IC50 (Solute carrier family 22 member 11 (SLC22A11, Homo sapiens, UniProt Q9NSA0); transporter uptake; inhibitor): 5.6 µM
O=c1[nH]c2ccccc2n1C1CCN(CCCC(c2ccc(F)cc2)c2ccc(F)cc2)CC1  IC50 (SLC18A2; transporter uptake; inhibitor; radiometric; cell membranes): 0.386 µM
CC[C@H](C)[C@H](NC(=O)[C@H](CCCCNC(=O)CN(CCNC(=O)CN(CCNC(=O)CN(CCNC(=O)CN(CCNC(=O)[C@H](CCCNC(=N)N)NC(C)=O)C(=O)Cn1ccc(N)nc1=O)C(=O)Cn1cnc2c(=O)[nH]c(N)nc21)C(=O)Cn1cnc2c(=O)[nH]c(N)nc21)C(=O)Cn1ccc(N)nc1=O)NC(=O)[C@H](CC(=O)O)NC(=O)[C@H](CO)NC(=O)[C@@H](NC(=O)[C@H](CCCNC(=N)N)NC(=O)[C@H](CCSC)NC(=O)[C@H](CO)NC(=O)[C@H](C)NC(=O)[C@H](CCC(=O)O)NC(=O)[C@H](C)NC(=O)[C@H](Cc1c[nH]cn1)NC(=O)CNC(=O)[C@H](CC(C)C)NC(=O)[C@H](CCC(=O)O)NC(=O)[C@H](CC(=O)O)NC(=O)[C@H](CC(C)C)NC(=O)[C@H](CC(C)C)NC(=O)[C@H](CCCNC(=N)N)NC(=O)[C@H](CCS)NC(=O)[C@H](CCCC(=O)NCCN(CC(=O)NCCN(CC(=O)NCCN(CC(=O)NCCN(CC(=O)N[C@@H](CCCNC(=N)N)C(N)=O)C(=O)Cn1cnc2c(=O)[nH]c(N)nc21)C(=O)Cn1ccc(N)nc1=O)C(=O)Cn1ccc(N)nc1=O)C(=O)Cn1cnc2c(=O)[nH]c(N)nc21)NC(=O)[C@H](CCC(=O)O)NC(=O)[C@H](Cc1ccc(O)cc1)NC(=O)[C@@H](NC(=O)[C@H](CCCCN)NC(=O)[C@H](CCC(N)=O)NC(=O)[C@H](CC(C)C)NC(=O)[C@@H](NC(=O)[C@H](Cc1c[nH]c2ccccc12)NC(=O)[C@H](CCC(=O)O)NC(=O)[C@H](CCCCN)NC(=O)[C@H](CC(=O)O)NC(C)=O)[C@@H](C)CC)[C@@H](C)CC)C(C)C)C(=O)N[C@@H](Cc1ccc(O)cc1)C(=O)N[C@@H](CCC(=O)O)C(=O)N[C@@H](Cc1ccccc1)C(=O)N[C@@H](CCSC)C(=O)N[C@@H](CCCCN)C(=O)N[C@@H](CCCCN)C(N)=O  Kd (Spike glycoprotein; binding; SPR): 0.0052 µM
CCOC(=O)c1ccc(OC(=O)CCCCCN=C(N)N)cc1  IC50 (Plasminogen (PLG, Homo sapiens, UniProt P00747); enzyme activity; inhibitor): 0.316 µM
O=c1[nH]c2ccccc2n1CCCN1CCC(n2c(=O)[nH]c3cc(Cl)ccc32)CC1  IC50 (SLC18A2; transporter uptake; inhibitor): 0.058 µM
O=C(Nc1ccc2c(c1)C=CCP(=O)(O)O2)c1ccccc1Br  Ki (Carbonic anhydrase 2 (CA2, Homo sapiens, UniProt P00918); enzyme activity; inhibitor; stopped-flow): > 10 µM
COc1cc(CCNC(C)c2ccccc2O)c(OC)cc1C#N (stereo not drawn)  Ki (Alpha-2A adrenergic receptor (ADRA2A, Homo sapiens, UniProt P08913); cell-free assay; radioligand): 0.912 µM
COc1ccc(C(=O)Nc2ccc3c(c2)C=CCP(=O)(O)O3)cc1  Ki (Carbonic anhydrase 1 (CA1, Homo sapiens, UniProt P00915); enzyme activity; inhibitor; stopped-flow): > 10 µM
CC[C@H](C)[C@H](NC(=O)[C@H](CCCCNC(=O)CN(CCNC(=O)CN(CCNC(=O)CN(CCNC(=O)CN(CCNC(=O)[C@H](CCCNC(=N)N)NC(C)=O)C(=O)Cn1ccc(N)nc1=O)C(=O)Cn1cnc2c(=O)[nH]c(N)nc21)C(=O)Cn1cnc2c(=O)[nH]c(N)nc21)C(=O)Cn1ccc(N)nc1=O)NC(=O)[C@H](CC(=O)O)NC(=O)[C@H](CO)NC(=O)[C@@H](NC(=O)[C@H](CCCNC(=N)N)NC(=O)[C@H](CCSC)NC(=O)[C@H](CO)NC(=O)[C@H](C)NC(=O)[C@H](CCC(=O)O)NC(=O)[C@H](C)NC(=O)[C@H](Cc1c[nH]cn1)NC(=O)CNC(=O)[C@H](CC(C)C)NC(=O)[C@H](CCC(=O)O)NC(=O)[C@H](CC(=O)O)NC(=O)[C@H](CC(C)C)NC(=O)[C@H](CC(C)C)NC(=O)[C@H](CCCNC(=N)N)NC(=O)[C@H](CS)NC(=O)[C@H](CCCC(=O)NCCN(CC(=O)NCCN(CC(=O)NCCN(CC(=O)NCCN(CC(=O)N[C@@H](CCCNC(=N)N)C(N)=O)C(=O)Cn1cnc2c(=O)[nH]c(N)nc21)C(=O)Cn1ccc(N)nc1=O)C(=O)Cn1ccc(N)nc1=O)C(=O)Cn1cnc2c(=O)[nH]c(N)nc21)NC(=O)[C@H](CCC(=O)O)NC(=O)[C@H](Cc1ccc(O)cc1)NC(=O)[C@@H](NC(=O)[C@H](CCCCN)NC(=O)[C@H](CCC(N)=O)NC(=O)[C@H](CC(C)C)NC(=O)[C@@H](NC(=O)[C@H](Cc1c[nH]c2ccccc12)NC(=O)[C@H](CCC(=O)O)NC(=O)[C@H](CCCCN)NC(=O)[C@H](CC(=O)O)NC(C)=O)[C@@H](C)CC)[C@@H](C)CC)C(C)C)C(=O)N[C@@H](Cc1ccc(O)cc1)C(=O)N[C@@H](CCC(=O)O)C(=O)N[C@@H](Cc1ccccc1)C(=O)N[C@@H](CCSC)C(=O)N[C@@H](CCCCN)C(=O)N[C@@H](CCCCN)C(N)=O  Kd (Spike glycoprotein; binding; SPR): 0.027 µM
